Experimental data pooled from the literature.
Target: G protein-coupled receptor kinase 4 (GRK4, Homo sapiens, UniProt P32298)

COc1cc2ncnc(Nc3ccc(Oc4ccccc4)c(C)c3C)c2cc1OC
inhibition (enzyme activity, inhibitor; 1 µM): -4%

CN(C)C1CCN(CC#Cc2nn(C3CCCC3)c3nc(NCc4ccccc4)ncc23)C1 (stereo not shown)
inhibition (enzyme activity, inhibitor, FRET; 1 µM): 11%

Cc1ccc(C(=O)Nc2ccc(CN3CCN(C)CC3)c(C(F)(F)F)c2)cc1C#Cc1cnc2cccnn12
remaining activity (enzyme activity, inhibitor; 23.5 nM): 96%

N#CCCc1ccc2c(c1)-c1[nH]c3ccc([N+](=O)[O-])cc3c1CC(=O)N2
remaining signal (cell-free assay; 0.5 µM): 101%

CCCS(=O)(=O)Nc1ccc(F)c(C(=O)c2c[nH]c3ncc(-c4ccc(Cl)cc4)cc23)c1F
inhibition (enzyme activity, inhibitor; 1 µM): < 10%

Cc1noc([C@H]2C[C@@H](c3ccc(C(F)(F)F)cc3)CN(C(=O)N3CCS(=O)(=O)C3)C2)n1
remaining binding (cell-free assay, competition with immobilised ligand; 1 µM): 99%

CS(=O)(=O)CCNCc1ccc(-c2ccc3ncnc(Nc4ccc(OCc5cccc(F)c5)c(Cl)c4)c3c2)o1
remaining signal (cell-free assay; 0.5 µM): 90.3%

c1ccc(N2CCN(Cc3nc4ccccc4[nH]3)CC2)nc1
remaining binding (binding, competition with immobilised ligand; 1 µM): 100%

O=C(Nc1cnn(-c2csc(C(=O)NC3COC3)c2)c1)Nc1c(F)cccc1Cl
remaining activity (enzyme activity, inhibitor; 5 µM): 93.6%

CN(C)CC#Cc1ccc(OCCCc2sc(N3CCc4cccc(C(=O)Nc5nc6ccccc6s5)c4C3)nc2C(=O)O)c(F)c1
remaining binding (cell-free assay, competition with immobilised ligand; 1 µM): 100%

CC(C)(C)c1nc2c(s1)c1nc(N)ncc1c1ccc(NS(=O)(=O)c3c(F)cccc3F)c(F)c12
remaining activity (enzyme activity, inhibitor, radiometric; 1 µM): 70%

O=C(Nc1ccc(Oc2ccc(F)cc2)cc1)N1CCc2ncccc2[C@H]1c1ccc(F)cc1
remaining binding (cell-free assay, competition with immobilised ligand; 1 µM): 93%

O=C1NC(=O)c2cc(Nc3ccc(F)cc3)c(Nc3ccc(F)cc3)cc21
remaining signal (cell-free assay; 0.5 µM): 103%
